In publication PMC5203969 (Clinical cancer research : an official journal of the …, 2016):
Where two headings read alike, the source gives them in different places.

Legend:
[1] = test system: HCC78 NSCLC cell line; assay: Proliferation of HCC78 NSCLC cell line; type: cell-based, human
Summary of the method: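 HCC-78 cells were obtained from ATCC (STR-authenticated) and passaged under 6 months. Cells were exposed to test compound for 72 hours, and viability was read by CellTiter Glo luminescence.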

[2] = test system: Parental Ba/F3 cells; assay: Proliferation of parental Ba/F3 cells grown in the presence of IL-3; type: cell-based, murine; settings: read-out: IC50 Parental Ba/F3
Summary of the method: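 Parental Ba/F3 cells are immortalized murine bone-marrow pro-B cells. They were incubated with test compound for 72 hours, and viability was measured by CellTiter Glo. Final DMSO was under 0.5%.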

[3] = test system: CUTO-3 cells; assay: Proliferation of CUTO-3 tumor cells; type: cell-based, human
[4] = test system: NTRK1 autophosphorylation in NIH-3T3 cells transformed with FLAG-tagged CD74-NTRK1; type: cell-based; settings: 6 hours, western blot
[5] = test system: NTRK1 autophosphorylation in CUTO-3 cells (MPRIP-NTRK1); assay: Western blot of NTRK1 autophosphorylation in CUTO-3 cells; type: cell-based, human; settings: 6 hours, dovitinib at 1000 nM
Summary of the method: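 CUTO-3 cells (MPRIP-NTRK1, patient-derived) were treated with inhibitor for 6 hours. They were lysed for 30 min in 0.1% Triton X-100 plus protease inhibitor. Lysates were run on 4–12% Bis-Tris gels and transferred to PVDF. Membranes were blocked in 5% milk, then probed with primary antibody at 1:1,000 and secondary at 1:5,000.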

[6] = test system: F589V CD74-NTRK1; type: cell-based; settings: 293 cells transiently transfected with wild-type and F589V CD74-NTRK1
[7] = test system: ROS1 autophosphorylation and ERK in CD74-ROS1 wild-type transformed Ba/F3 cells; assay: Western blot of ROS1; type: cell-based, murine
[8] = test system: ROS1 autophosphorylation and ERK in CD74-ROS1 G2032R transformed Ba/F3 cells; assay: Western blot of ROS1; type: cell-based, murine
[9] = test system: ROS1 autophosphorylation and ERK in CD74-ROS1 L2026M transformed Ba/F3 cells; assay: Western blot of ROS1; type: cell-based, murine
[10] = molecular target: Ba/F3 cells transformed with CD74-ROS1 (wild-type) (Homo sapiens, UniProt P04233+P08922); assay: Proliferation of Ba/F3 cells transformed with CD74-ROS1 wild-type; type: cell-based, murine; settings: peak plasma level obtained through FDA-approved oral dosing
Sequence of Ba/F3 cells transformed with CD74-ROS1 (wild-type) (P08922 1883-2347 limits assumed, one chain of several): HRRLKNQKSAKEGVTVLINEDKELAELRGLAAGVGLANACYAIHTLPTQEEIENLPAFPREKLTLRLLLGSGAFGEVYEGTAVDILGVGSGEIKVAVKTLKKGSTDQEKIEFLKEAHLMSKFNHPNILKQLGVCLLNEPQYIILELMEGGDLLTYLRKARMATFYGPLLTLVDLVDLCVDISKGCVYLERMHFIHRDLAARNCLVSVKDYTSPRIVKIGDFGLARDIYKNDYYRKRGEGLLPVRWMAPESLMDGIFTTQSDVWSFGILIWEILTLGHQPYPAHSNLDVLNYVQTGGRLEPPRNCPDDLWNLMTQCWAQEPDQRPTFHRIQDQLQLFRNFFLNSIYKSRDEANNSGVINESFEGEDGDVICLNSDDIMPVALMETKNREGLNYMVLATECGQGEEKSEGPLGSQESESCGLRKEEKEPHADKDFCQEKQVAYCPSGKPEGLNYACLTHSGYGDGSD

[11] = test system: medullary thyroid cancer; settings: cited from earlier work
[12] = test system: prostate cancer; settings: cited from earlier work
[13] = test system: RET-rearranged NSCLC; settings: of 3 patients with RET-rearranged NSCLC; cited from earlier work
[14] = test system: ROS1-rearranged metastatic lung adenocarcinoma; assay: Treatment of one patient with ROS1-rearranged metastatic lung adenocarcinoma
[15] = test system: ROS1-rearranged NSCLC; settings: phase II; cited from earlier work
[16] = observed in clinical trials; cited from earlier work
[17] = Homo sapiens, HCC78, read-out: IC50 inhibition of the HCC78 NSCLC cell line
[18] = read-out: IC50 inhibition of CUTO-3 cells, proliferation
[19] = Homo sapiens, CUTO-3, read-out: IC50 inhibition of CUTO-3 cells, proliferation

CCc1cc2c(cc1N1CCC(N3CCOCC3)CC1)C(C)(C)c1[nH]c3cc(C#N)ccc3c1C2=O [Alectinib]
IC50 [1, 17]: 0.75 µM

Cc1cc(N2CCOCC2)cc2[nH]c(-c3c(NC[C@@H](O)c4cccc(Cl)c4)cc[nH]c3=O)nc12 [BMS-536924]
IC50 ([2]; parental Ba/F3 cells, 72 hours): 2.75 µM
IC50 [3, 18]: 0.034 µM
inhibition of NTRK1 autophosphorylation [4]: inhibit NTRK1 autophosphorylation
inhibition of NTRK1 autophosphorylation [5]: inhibited NTRK1 autophosphorylation
effect of F589V mutation on inhibition of NTRK1 autophosphorylation [6]: did not affect inhibition of NTRK1 autophosphorylation

COc1cc(N2CCC(N3CCN(C)CC3)CC2)ccc1Nc1ncc(Cl)c(Nc2ccccc2P(C)(C)=O)n1 [Brigatinib, brigatinib]
IC50 [1, 17]: 2.2 µM
phosphorylation of ROS1 and ERK [7]: inhibits the phosphorylation of ROS1 and ERK
phosphorylation of ROS1 and ERK [8]: less activity seen
phosphorylation of ROS1 and ERK [9]: inhibits the phosphorylation of ROS1 and ERK

COc1cc2nccc(Oc3ccc(NC(=O)C4(C(=O)Nc5ccc(F)cc5)CC4)cc3)c2cc1OC [Cabozantinib, cabozantinib]
fold by which inhibitory concentrations are below the peak plasma level [10]: ~ 50 fold
IC50 [1, 17]: 1.36 µM
phosphorylation of ROS1 and ERK [7]: a decrease is seen in the phosphorylation of ROS1 and ERK
phosphorylation of ROS1 and ERK [8]: a decrease is seen in the phosphorylation of ROS1 and ERK
phosphorylation of ROS1 and ERK [9]: a decrease is seen in the phosphorylation of ROS1 and ERK
patients with dose-reductions ([11]; medullary thyroid cancer study): 79%
progression-free survival ([11]; medullary thyroid cancer, vs. 4 months placebo): 11.2 months
patients with doses held ([11]; medullary thyroid cancer): 65%
patients with discontinuation due to adverse events ([11]; phase III thyroid cancer study): 16%
discontinuation rate ([12]; 40 mg group): 18%
rate of dose reduction ([12]; 40 mg group): 31%
discontinuation rate ([12]; 100 mg group): 25%
rate of dose reduction ([12]; 100 mg group): 84%
patients with a partial response [13]: 2 patients
patients with stable disease [13]: 1 patient
right lower lobe lesion size on CT ([14]; 4 weeks after initiation of cabozantinib, from 1.7 cm): 1.4 cm
fatigue ([14]; single patient, after approximately 3 weeks on treatment): grade II
palmar-plantar erythrodysesthesia ([14]; single patient, after approximately 3 weeks on treatment, 140 to 80 mg daily): grade III

Cc1cc(Nc2ncc(Cl)c(Nc3ccccc3S(=O)(=O)C(C)C)n2)c(OC(C)C)cc1C1CCNCC1 [Ceritinib]
IC50 [1, 17]: 0.53 µM

C[C@@H](Oc1cc(-c2cnn(C3CCNCC3)c2)cnc1N)c1c(Cl)ccc(F)c1Cl [Crizotinib, crizotinib]
IC50 ([3]; Homo sapiens, CUTO-3, read-out: IC50 inhibition of CUTO-3 cells): 0.462 µM
IC50 [1, 17]: 1.6 µM
phosphorylation of ROS1 and ERK [7]: inhibits the phosphorylation of ROS1 and ERK
progression-free survival [15]: 19.2 month
response rate [15]: 72%

CN1CCN(c2ccc(C(=O)Nc3n[nH]c4ccc(Cc5cc(F)cc(F)c5)cc34)c(NC3CCOCC3)c2)CC1 [Entrectinib, entrectinib]
IC50 [1, 17]: 0.45 µM
phosphorylation of ROS1 and ERK [7]: only effective at blocking activity of wild-type ROS1 signaling
phosphorylation of ROS1 and ERK [8]: only effective at blocking activity of wild-type ROS1 signaling
phosphorylation of ROS1 and ERK [9]: only effective at blocking activity of wild-type ROS1 signaling

COc1cc2c(Oc3ccc(NC(=O)C4(C(=O)Nc5ccc(F)cc5)CC4)cc3F)ccnc2cc1OCCCN1CCOCC1 [Foretinib, foretinib]
IC50 [1, 17]: 0.46 µM
phosphorylation of ROS1 and ERK [7]: a decrease is seen in the phosphorylation of ROS1 and ERK
phosphorylation of ROS1 and ERK [8]: a decrease is seen in the phosphorylation of ROS1 and ERK
phosphorylation of ROS1 and ERK [9]: a decrease is seen in the phosphorylation of ROS1 and ERK

C[C@H]1Oc2cc(cnc2N)-c2c(nn(C)c2C#N)CN(C)C(=O)c2ccc(F)cc21 [PF-06463922]
IC50 ([1]; read-out: IC50 inhibition of the HCC78 NSCLC cell line, proliferation): > 10 µM
phosphorylation of ROS1 and ERK [7]: inhibited wild-type and L2026M mutant ROS1 autophosphorylation and ERK activation
phosphorylation of ROS1 and ERK [8]: little effect on signaling
phosphorylation of ROS1 and ERK [9]: inhibited wild-type and L2026M mutant ROS1 autophosphorylation and ERK activation

CN1CCN(c2ccc3nc(-c4c(N)c5c(F)cccc5[nH]c4=O)[nH]c3c2)CC1 [dovitinib, Dovitinib]
IC50 ([2]; Mus musculus, BaF3, 72 h): 4.2 µM
IC50 [3, 19]: 0.17 µM
inhibition of NTRK1 autophosphorylation [4]: weaker than would be suggested by its IC50 value
inhibition of NTRK1 autophosphorylation [5]: partial inhibition
peak plasma level with oral dosing [16]: 568 nM

C[C@]12O[C@H](C[C@]1(O)CO)n1c3ccccc3c3c4c(c5c6ccccc6n2c5c31)CNC4=O [lestaurtinib, Lestaurtinib]
IC50 ([2]; Mus musculus, BaF3, 72 h): 3.4 µM
IC50 [3, 19]: 0.0035 µM
IC50 [3, 18]: 0.003 µM
inhibition of NTRK1 autophosphorylation [4]: inhibit NTRK1 autophosphorylation
inhibition of NTRK1 autophosphorylation [5]: inhibited NTRK1 autophosphorylation
effect of F589V mutation on inhibition of NTRK1 autophosphorylation [6]: did not affect inhibition of NTRK1 autophosphorylation
